Assay results from ChEMBL document CHEMBL4396879, “Conjugation of Short Peptides to Dibenzodiazepinone-Type Muscarinic Acetylcholine Receptor Ligands Determines M2R Selectivity” (J Med Chem, 2019).

Key:
Type in all cases: cell-based
[1] = molecular target: T1, Muscarinic acetylcholine receptor M1 (Homo sapiens, UniProt P11229); assay: Displacement of [3H]-NMS from human muscarinic M1 receptor expressed in CHO-K9 cells after 3 hrs by microbeta2 scintillation counting method
T1 sequence (P11229 whole entry): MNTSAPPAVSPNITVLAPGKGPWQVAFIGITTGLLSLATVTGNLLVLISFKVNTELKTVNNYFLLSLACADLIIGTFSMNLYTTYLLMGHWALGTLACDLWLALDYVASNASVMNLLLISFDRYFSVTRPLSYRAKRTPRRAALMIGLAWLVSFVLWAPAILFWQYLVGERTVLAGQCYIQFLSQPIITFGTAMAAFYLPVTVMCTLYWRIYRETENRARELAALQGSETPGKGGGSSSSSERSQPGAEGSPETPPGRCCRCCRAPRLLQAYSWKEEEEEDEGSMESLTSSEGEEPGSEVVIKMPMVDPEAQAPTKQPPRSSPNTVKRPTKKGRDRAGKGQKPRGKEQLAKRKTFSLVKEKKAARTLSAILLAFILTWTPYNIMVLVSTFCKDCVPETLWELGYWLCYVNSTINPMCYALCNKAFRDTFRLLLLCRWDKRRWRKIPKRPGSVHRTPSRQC
Summary of the method: (§1)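 [3H]NMS competition binding on intact CHO-hMxR cells in L15 medium with 1% BSA, 3 h at 22 ± 1 °C with gentle shaking. [3H]NMS was 0.2 nM (M1, M2, M3), 0.1 nM (M4) or 0.3 nM (M5). […] Cells were lysed in urea/acetic acid/Triton and counted by liquid scintillation. Ki from Cheng-Prusoff. Triplicates, ≥3 experiments.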

[2] = molecular target: T2, Muscarinic acetylcholine receptor M2 (Homo sapiens, UniProt P08172); assay: Displacement of [3H]-NMS from human muscarinic M2 receptor expressed in CHO-K9 cells after 3 hrs by microbeta2 scintillation counting method; summary of the method: as §1
T2 sequence (P08172 whole entry): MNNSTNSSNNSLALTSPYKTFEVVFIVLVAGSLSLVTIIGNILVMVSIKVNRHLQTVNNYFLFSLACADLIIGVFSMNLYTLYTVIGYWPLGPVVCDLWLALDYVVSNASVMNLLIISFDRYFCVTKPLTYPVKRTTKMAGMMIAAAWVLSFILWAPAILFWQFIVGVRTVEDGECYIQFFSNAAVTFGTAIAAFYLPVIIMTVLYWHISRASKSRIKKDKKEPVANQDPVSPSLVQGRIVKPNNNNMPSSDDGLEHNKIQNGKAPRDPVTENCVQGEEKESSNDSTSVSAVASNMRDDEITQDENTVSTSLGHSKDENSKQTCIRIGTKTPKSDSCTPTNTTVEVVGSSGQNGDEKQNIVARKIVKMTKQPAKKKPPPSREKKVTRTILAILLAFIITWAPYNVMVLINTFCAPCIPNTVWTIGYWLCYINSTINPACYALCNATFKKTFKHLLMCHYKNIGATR

[3] = molecular target: Muscarinic acetylcholine receptor M3 (Homo sapiens, UniProt P20309); assay: Displacement of [3H]-NMS from human muscarinic M3 receptor expressed in CHO-K9 cells after 3 hrs by microbeta2 scintillation counting method; summary of the method: as §1
Muscarinic acetylcholine receptor M3, sequence (P20309 whole entry): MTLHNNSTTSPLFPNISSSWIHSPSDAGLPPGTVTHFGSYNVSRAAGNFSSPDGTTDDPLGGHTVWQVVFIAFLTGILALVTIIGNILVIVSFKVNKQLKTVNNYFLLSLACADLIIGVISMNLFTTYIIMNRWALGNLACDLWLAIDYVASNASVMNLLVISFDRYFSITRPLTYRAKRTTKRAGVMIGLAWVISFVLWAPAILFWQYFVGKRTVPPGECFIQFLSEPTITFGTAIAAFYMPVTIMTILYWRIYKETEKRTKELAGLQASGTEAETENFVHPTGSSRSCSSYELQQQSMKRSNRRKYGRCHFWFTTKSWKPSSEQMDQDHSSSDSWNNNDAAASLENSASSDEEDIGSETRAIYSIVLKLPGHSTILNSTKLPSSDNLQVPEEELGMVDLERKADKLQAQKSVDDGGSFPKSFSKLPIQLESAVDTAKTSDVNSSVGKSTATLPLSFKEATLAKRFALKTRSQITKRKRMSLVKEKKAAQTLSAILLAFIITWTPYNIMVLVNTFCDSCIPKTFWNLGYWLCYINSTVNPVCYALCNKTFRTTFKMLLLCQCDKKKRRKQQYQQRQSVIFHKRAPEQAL

[4] = molecular target: T3, Muscarinic acetylcholine receptor M4 (Homo sapiens, UniProt P08173); assay: Displacement of [3H]-NMS from human muscarinic M4 receptor expressed in CHO-K9 cells after 3 hrs by microbeta2 scintillation counting method; summary of the method: as §1
T3 sequence (P08173 whole entry): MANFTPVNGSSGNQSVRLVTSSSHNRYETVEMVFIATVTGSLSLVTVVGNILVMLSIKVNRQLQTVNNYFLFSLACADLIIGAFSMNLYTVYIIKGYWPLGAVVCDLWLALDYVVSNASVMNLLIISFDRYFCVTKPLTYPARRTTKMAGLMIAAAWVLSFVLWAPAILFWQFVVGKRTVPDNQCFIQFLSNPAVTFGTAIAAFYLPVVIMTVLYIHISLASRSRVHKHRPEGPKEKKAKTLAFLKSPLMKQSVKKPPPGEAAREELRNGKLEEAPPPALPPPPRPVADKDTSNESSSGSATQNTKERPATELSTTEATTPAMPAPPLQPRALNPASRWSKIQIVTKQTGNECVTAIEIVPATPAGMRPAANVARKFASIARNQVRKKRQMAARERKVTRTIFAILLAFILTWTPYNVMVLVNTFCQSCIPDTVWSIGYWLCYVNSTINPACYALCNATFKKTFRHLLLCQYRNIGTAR

[5] = molecular target: T4, Muscarinic acetylcholine receptor M5 (Homo sapiens, UniProt P08912); assay: Displacement of [3H]-NMS from human muscarinic M5 receptor expressed in CHO-K9 cells after 3 hrs by microbeta2 scintillation counting method; summary of the method: as §1
T4 sequence (P08912 whole entry): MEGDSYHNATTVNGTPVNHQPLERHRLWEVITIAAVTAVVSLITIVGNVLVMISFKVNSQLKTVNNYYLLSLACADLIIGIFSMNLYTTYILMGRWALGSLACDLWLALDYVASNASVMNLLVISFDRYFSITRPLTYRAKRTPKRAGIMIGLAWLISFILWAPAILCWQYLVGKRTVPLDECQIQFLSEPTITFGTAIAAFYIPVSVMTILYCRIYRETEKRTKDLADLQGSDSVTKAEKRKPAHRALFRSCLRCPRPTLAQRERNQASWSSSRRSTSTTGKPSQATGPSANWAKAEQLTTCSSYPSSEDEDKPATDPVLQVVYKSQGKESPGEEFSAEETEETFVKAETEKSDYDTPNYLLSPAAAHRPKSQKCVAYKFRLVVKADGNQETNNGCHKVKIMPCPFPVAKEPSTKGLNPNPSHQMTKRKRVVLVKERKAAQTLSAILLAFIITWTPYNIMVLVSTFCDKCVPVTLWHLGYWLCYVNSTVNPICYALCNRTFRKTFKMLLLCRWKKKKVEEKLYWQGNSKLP

[6] = molecular target: Muscarinic acetylcholine receptors; M1 & M2 (Homo sapiens) (UniProt P11229+P08172); assay: Selectivity ratio of Ki for human muscarinic M1 receptor expressed in CHO-K9 cells to Ki for human muscarinic M2 receptor expressed in CHO-K9 cells
Summary of the method: (§2)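 Ratio of mean Ki values. Each Ki came from an individual [3H]NMS competition experiment at the given CHO-hMxR subtype, converting IC50 to Ki by Cheng-Prusoff before averaging.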

[7] = molecular target: Muscarinic acetylcholine receptors; M2 & M3 (Homo sapiens) (UniProt P20309+P08172); assay: Selectivity ratio of Ki for human muscarinic M3 receptor expressed in CHO-K9 cells to Ki for human muscarinic M2 receptor expressed in CHO-K9 cells; summary of the method: as §2
Muscarinic acetylcholine receptors; M2 & M3 (Homo sapiens), sequence (P20309 whole entry, looked up, one chain of several): as the sequence (P20309 whole entry) above

[8] = molecular target: Muscarinic acetylcholine receptor M2 and M4 (Homo sapiens) (UniProt P08173+P08172); assay: Selectivity ratio of Ki for human muscarinic M4 receptor expressed in CHO-K9 cells to Ki for human muscarinic M2 receptor expressed in CHO-K9 cells; summary of the method: as §2
[9] = molecular target: Muscarinic acetylcholine receptor M2 and M5 (Homo sapiens) (UniProt P08172+P08912); assay: Selectivity ratio of Ki for human muscarinic M5 receptor expressed in CHO-K9 cells to Ki for human muscarinic M2 receptor expressed in CHO-K9 cells; summary of the method: as §2

Row | Ki [1] | Ki [2] | Ki [3] | Ki [4] | Ki [5] | Ratio Ki [6] | Ratio Ki [7] | Ratio Ki [8] | Ratio Ki [9] | Structure (SMILES)
1 | 3.16 nM | 0.427 nM | 155 nM | 2.45 nM | 457 nM | 7.5 | 370 | 7.5 | 1100 | CC(=O)N[C@@H](C)C(=O)N[C@@H](C)C(=O)NCCN1CCN(CCCCC2CCN(CC(=O)N3c4ccccc4NC(=O)c4ccccc43)CC2)CC1
2 | 20 nM | 1.7 nM | 955 nM | 29.5 nM | 162 nM | 12 | 710 | 19 | 97 | CC(=O)N[C@@H](CCCNC(=N)N)C(=O)N[C@@H](CCCNC(=N)N)C(=O)NCCCCC1CCN(CC(=O)N2c3ccccc3NC(=O)c3ccccc32)CC1
3 | 85.1 nM | 79.4 nM | 5370 nM | 209 nM | 7080 nM | 1.1 | 69 | 2.7 | 98 | CCC(=O)NCCCCC1CCN(CC(=O)N2c3ccccc3NC(=O)c3ccccc32)CC1
4 | 32.4 nM | 4.17 nM | 646 nM | 27.5 nM | 200 nM | 8.2 | 180 | 6.9 | 49 | CC(=O)N[C@@H](CCCCN)C(=O)N[C@@H](CCCNC(=N)N)C(=O)NCC(=O)NCCCCC1CCN(CC(=O)N2c3ccccc3NC(=O)c3ccccc32)CC1
5 |  |  |  |  |  | 7.6 | 78 | 7.4 | 300 | CCC(=O)NCc1cc(C(=O)NCCN2CCC(N3CCC(n4c(=O)[nH]c5ccccc54)CC3)CC2)cc(C(=O)NCCN2CCN(CCCCC3CCN(CC(=O)N4c5ccccc5NC(=O)c5ccccc54)CC3)CC2)c1
6 | 178 nM | 9.33 nM | 5010 nM | 57.5 nM | 209 nM | 19 | 550 | 5.9 | 23 | CC(=O)N[C@@H](Cc1ccc(O)cc1)C(=O)N[C@@H](C)C(=O)N[C@@H](CCCCN)C(=O)NCCCCC1CCN(CC(=O)N2c3ccccc3NC(=O)c3ccccc32)CC1
7 | 107 nM | 5.37 nM | 1260 nM | 56.2 nM | 2400 nM | 18 | 260 | 9.8 | 410 | N=C(N)NCCC[C@H](N)C(=O)NCCCCC1CCN(CC(=O)N2c3ccccc3NC(=O)c3ccccc32)CC1
8 | 2.29 nM | 0.0794 nM | 35.5 nM | 1.62 nM | 30.9 nM | 27 | 410 | 19 | 390 | CC(=O)N[C@@H](Cc1c[nH]c2ccccc12)C(=O)N[C@@H](C)C(=O)N[C@@H](Cc1ccc(O)cc1)C(=O)NCCN1CCN(CCCCC2CCN(CC(=O)N3c4ccccc4NC(=O)c4ccccc43)CC2)CC1
9 | 58.9 nM | 4.27 nM | 661 nM | 23.4 nM | 224 nM | 14 | 160 | 5.8 | 53 | CC(=O)N[C@@H](CCCCN)C(=O)N[C@@H](C)C(=O)N[C@@H](Cc1ccc(O)cc1)C(=O)NCCCCC1CCN(CC(=O)N2c3ccccc3NC(=O)c3ccccc32)CC1
10 | 97.7 nM | 11.2 nM | 1480 nM | 148 nM | 977 nM | 8.4 | 140 | 13 | 86 | CC(=O)N[C@@H](CCCNC(=N)N)C(=O)NCCCCC1CCN(CC(=O)N2c3ccccc3NC(=O)c3ccccc32)CC1
11 | 30.2 nM | 1.82 nM | 1620 nM | 10.7 nM | 74.1 nM | 17 | 720 | 5.9 | 43 | CC(=O)N[C@@H](CCCCN)C(=O)N[C@@H](Cc1ccc(O)cc1)C(=O)NCCCCC1CCN(CC(=O)N2c3ccccc3NC(=O)c3ccccc32)CC1
12 | 2.14 nM | 0.0794 nM | 16.2 nM | 0.912 nM | 141 nM | 32 | 220 | 13 | 1900 | CC(=O)N[C@@H](Cc1ccc(O)cc1)C(=O)N[C@@H](CCCCN)C(=O)NCCN1CCN(CCCCC2CCN(CC(=O)N3c4ccccc4NC(=O)c4ccccc43)CC2)CC1
13 | 1.23 nM | 0.0631 nM | 49 nM | 2.04 nM | 112 nM | 20 | 800 | 37 | 1900 | CC(=O)N[C@@H](CCCCN)C(=O)N[C@@H](CCCNC(=N)N)C(=O)NCCN1CCN(CCCCC2CCN(CC(=O)N3c4ccccc4NC(=O)c4ccccc43)CC2)CC1
14 | 0.871 nM | 0.148 nM | 13.5 nM | 1.07 nM | 38.9 nM | 6.3 | 79 | 7 | 220 | CC(=O)N[C@@H](Cc1c[nH]c2ccccc12)C(=O)N[C@@H](Cc1ccc(O)cc1)C(=O)NCCN1CCN(CCCCC2CCN(CC(=O)N3c4ccccc4NC(=O)c4ccccc43)CC2)CC1
15 | 155 nM | 33.1 nM | 1580 nM | 93.3 nM | 58.9 nM | 5 | 46 | 2.8 | 1.8 | CC(=O)N[C@@H](Cc1c[nH]c2ccccc12)C(=O)N[C@@H](Cc1ccc(O)cc1)C(=O)NCCCCC1CCN(CC(=O)N2c3ccccc3NC(=O)c3ccccc32)CC1
